Measured values as given in ChEMBL document CHEMBL1145908 (J Med Chem, 2003).
The source made the active and inactive calls. No cut-off for these calls is given here. Residues, ends and D or L forms follow the SMILES beside them. *: point of attachment. X1 = CC(C)CCC[C@@H](C)[C@H]1CCC2C3CC=C4C[C@H](SC[C@@H]5CCN6CC[C@@H](CSCC(=O)*)NC6=N5)CC[C@]4(C)C3CC[C@@]21C; X3 = CC(C)(C)[Si](OC[C@@H]1CCN2CC[C@@H](COC(=O)CCCCC(=O)*)NC2=N1)(c1ccccc1)c1ccccc1; X5 = CC(C)(C)[Si](OC[C@@H]1CCN2CC[C@@H](CNC(=O)CCCCC(=O)*)NC2=N1)(c1ccccc1)c1ccccc1; X2 = CC(C)(C)[Si](OCC1CCN2CCC(CSCC(=O)*)NC2=N1)(c1ccccc1)c1ccccc1; X4 = O=C(CCCCC(=O)*)OC[C@@H]1CCN2CC[C@@H](CO)N=C2N1; X6 = O=C(CCCCC(=O)*)NC[C@@H]1CCN2CC[C@@H](CO)N=C2N1; OBn = c1ccc(CO*)cc1; Bn = c1ccc(C*)cc1

Key:
[1] = biological target: Human immunodeficiency virus type 1 protease (Human immunodeficiency virus 1, UniProt Q72874); experiment: In vitro inhibitory activity against HIV-1 Protease
In short: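 Recombinant HIV-1 PR expressed in E. coli (pET9c-PR). Fluorogenic DABCYL-γ-abu-[…]EDANS substrate 5.2 μM, enzyme 7.5 nM, in 100 mM sodium acetate, 1 mM EDTA, 1 M NaCl, pH 4.7, 30 °C, 3% DMSO final. Fluorescence read at ex 340/em 490 nm. IC50 fitted from % inhibition across 0.5–28 μM inhibitor. Ki derived by Zhang's method using 1.88–28 nM enzyme.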

[2] = biological target: Human immunodeficiency virus type 1 protease (Human immunodeficiency virus 1) (UniProt Q72874); experiment: Competitive inhibition against HIV-1 Protease
[3] = biological target: Human immunodeficiency virus type 1 protease (Human immunodeficiency virus 1) (UniProt Q72874); experiment: Dimerization inhibition against HIV-1 Protease
In short: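 Recombinant HIV-1 PR expressed in E. coli (pET9c-PR). Hydrolysis of DABCYL-γ-abu-[…]EDANS (5.2 μM) was followed by fluorescence (ex 340/em 490 nm) in 100 mM sodium acetate, 1 mM EDTA, 1 M NaCl, pH 4.7, 30 °C, with 3% DMSO final. Initial rates were taken at ≥7 enzyme levels (1.88–28 nM) per inhibitor concentration. Kic/Kid were obtained by Zhang's method from [E]0/√vi vs √vi plots.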

[4] = biological target: Human immunodeficiency virus type 1 protease (Human immunodeficiency virus 1) (UniProt Q72874); experiment: Inhibitory activity against HIV-1 Protease at 14 uM
[5] = biological target: Human immunodeficiency virus type 1 protease (Human immunodeficiency virus 1) (UniProt Q72874); experiment: Inhibitory activity against HIV-1 Protease at 28 uM
[6] = biological target: Human immunodeficiency virus type 1 protease (Human immunodeficiency virus 1) (UniProt Q72874); experiment: In vitro inhibitory activity against HIV-1 Protease; No inhibition

Compound	IC50 [1] [µM]	Kid [3] [µM]	other results
CC(C)CCC[C@@H](C)[C@H]1CCC2C3CC=C4C[C@H](SC[C@@H]5CCN6CC[C@@H](CSCC(=O)NCC(=O)N[C@@H](C)C(=O)N[C@H](C(=O)N[C@@H](CC(C)C)C(=O)N[C@@H](CC(N)=O)C(=O)N[C@@H](Cc7ccccc7)C(=O)OCc7ccccc7)[C@@H](C)OCc7ccccc7)NC6=N5)CC[C@]4(C)C3CC[C@@]21C (some centres undefined) (X1-GAT(Bn)LNF-OBn)	3	0.4	Kic [2]: 0.4 µM
CC[C@H](C)[C@H](NC(=O)[C@H](C)NC(=O)CSCC1CCN2CCC(CO[Si](c3ccccc3)(c3ccccc3)C(C)(C)C)N=C2N1)C(=O)N[C@H](C(=O)N[C@@H](CC(C)C)C(=O)N[C@@H](Cc1c[nH]c2ccccc12)C(=O)OC)[C@@H](C)OCc1ccccc1 (some centres undefined) (X2-AIT(Bn)LW-OMe)	5	6.5	
CC(C)C[C@H](NC(=O)[C@@H](NC(=O)[C@H](C)NC(=O)CNC(=O)CSCC1CCN2CCC(CO[Si](c3ccccc3)(c3ccccc3)C(C)(C)C)N=C2N1)[C@@H](C)OCc1ccccc1)C(=O)N[C@@H](CC(N)=O)C(=O)N[C@@H](Cc1ccccc1)C(=O)O (some centres undefined) (X2-GAT(Bn)LNF-OH)	11		
CC[C@H](C)[C@H](NC(=O)CNC(=O)CSCC1CCN2CCC(CO[Si](c3ccccc3)(c3ccccc3)C(C)(C)C)N=C2N1)C(=O)N[C@@H](COCc1ccccc1)C(=O)N[C@@H](Cc1ccc(OCc2ccccc2)cc1)C(=O)N[C@@H](CC(N)=O)C(=O)N[C@@H](CC(C)C)C(=O)OC (some centres undefined) (X2-GIS(Bn)Y(Bn)NL-OMe)	3.3	0.29	
CC[C@H](C)[C@H](NC(=O)CNC(=O)CSCC1CCN2CCC(CO[Si](c3ccccc3)(c3ccccc3)C(C)(C)C)N=C2N1)C(=O)N[C@@H](CO)C(=O)N[C@@H](Cc1ccc(O)cc1)C(=O)N[C@@H](CC(N)=O)C(=O)N[C@@H](CC(C)C)C(=O)OC (some centres undefined) (X2-GISYNL-OMe)	5		Kic [2]: 6 µM
COC(=O)[C@H](Cc1ccccc1)NC(=O)[C@H](CC(N)=O)NC(=O)[C@H](CC(C)C)NC(=O)[C@@H](NC(=O)[C@H](C)NC(=O)CCCCC(=O)OC[C@@H]1CCN2CC[C@@H](CO[Si](c3ccccc3)(c3ccccc3)C(C)(C)C)N=C2N1)[C@@H](C)O (X3-ATLNF-OMe)	1.9	0.55	
COC(=O)[C@H](Cc1ccccc1)NC(=O)[C@H](CC(N)=O)NC(=O)[C@H](CC(C)C)NC(=O)[C@@H](NC(=O)[C@H](C)NC(=O)CCCCC(=O)OC[C@@H]1CCN2CC[C@@H](CO)N=C2N1)[C@@H](C)O (X4-ATLNF-OMe)			inhibition [4]: 28%
COC(=O)[C@H](Cc1ccccc1)NC(=O)[C@H](CC(N)=O)NC(=O)[C@H](CC(C)C)NC(=O)[C@@H](NC(=O)[C@H](C)NC(=O)CCCCC(=O)NC[C@@H]1CCN2CC[C@@H](CO[Si](c3ccccc3)(c3ccccc3)C(C)(C)C)N=C2N1)[C@@H](C)O (X5-ATLNF-OMe)			inhibition [5]: 28%
COC(=O)[C@H](Cc1ccccc1)NC(=O)[C@H](CC(N)=O)NC(=O)[C@H](CC(C)C)NC(=O)[C@@H](NC(=O)[C@H](C)NC(=O)CCCCC(=O)NC[C@@H]1CCN2CC[C@@H](CO)N=C2N1)[C@@H](C)O (X6-ATLNF-OMe)			NI [6]: inactive
CC(C)C[C@H](NC(=O)[C@@H](NC(=O)[C@H](C)NC(=O)CNC(=O)CSCC1CCN2CCC(CO[Si](c3ccccc3)(c3ccccc3)C(C)(C)C)N=C2N1)[C@@H](C)OCc1ccccc1)C(=O)N[C@@H](CC(N)=O)C(=O)N[C@@H](Cc1ccccc1)C(=O)OCc1ccccc1 (stereo in doubt; 6 (S,S)) [listing 1 of 2 here]	1.6		
CC(C)C[C@H](NC(=O)[C@@H](NC(=O)[C@H](C)NC(=O)CNC(=O)CSCC1CCN2CCC(CO[Si](c3ccccc3)(c3ccccc3)C(C)(C)C)N=C2N1)[C@@H](C)OCc1ccccc1)C(=O)N[C@@H](CC(N)=O)C(=O)N[C@@H](Cc1ccccc1)C(=O)OCc1ccccc1 (stereo in doubt; 6 (S,S)) [listing 2 of 2 here]		0.15	
CC(C)C[C@H](NC(=O)[C@@H](NC(=O)[C@H](C)NC(=O)CNC(=O)CSCC1CCN2CCC(CO[Si](c3ccccc3)(c3ccccc3)C(C)(C)C)N=C2N1)[C@@H](C)OCc1ccccc1)C(=O)N[C@@H](CC(N)=O)C(=O)N[C@@H](Cc1ccccc1)C(=O)OCc1ccccc1 (stereo in doubt; 6'(R,R)) [listing 1 of 2 here]	2		
CC(C)C[C@H](NC(=O)[C@@H](NC(=O)[C@H](C)NC(=O)CNC(=O)CSCC1CCN2CCC(CO[Si](c3ccccc3)(c3ccccc3)C(C)(C)C)N=C2N1)[C@@H](C)OCc1ccccc1)C(=O)N[C@@H](CC(N)=O)C(=O)N[C@@H](Cc1ccccc1)C(=O)OCc1ccccc1 (stereo in doubt; 6'(R,R)) [listing 2 of 2 here]		0.15	
